A selection: hits, their analogues and other compounds. The true share with any hit is near 5.8%.
HIV Rev-RRE inh = disrupts HIV-1 Rev binding to RRE RNA; P05866; inhibition, % at 8 µM; Rev peptide-RRE RNA binding, FRET; 97,000 compounds, 0.79% hits;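 active = inhibition above the screen-wide mean plus 3 SD, cut at about 35% in these data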
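assay system = Cy5-tagged RRE RNA duplex with fluorescein-tagged Rev peptide | incubation = 5 + 15 min at 25 °C | also added = labelled Rev peptide | measure = % inhibition of FRET ratio versus controls | benchmarks = DMSO wells as 0% and neomycin B wells as 100% inhibition | measured by = FRET fluorescence readout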
PLK1 kinase inh = inhibitors of human PLK1 kinase; P53350; recombinant PLK1 kinase, TR-FRET peptide phosphorylation; AID 619; inhibition, % at 10 µM; 97,000 compounds, 0.53% hits;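 active = inhibition of 50% or more in the single-concentration screen; inactive = inhibition below 50%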
Cav3 T inh = blocks human Cav3.2 T-type calcium channel; Cav3.2-expressing cells, Fluo-4 calcium fluorescence FDSS; active compounds read low; B-score at 10 µM; 100,000 compounds, 4% hits;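 active = single-dose well whose peak fluorescence ratio is a statistical outlier from its plate by either plate-standardised score or position-corrected B-score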
Plk1 PBD FP = inhibitors of human Plk1 polo box domain binding | P53350 | Plk1 PBD phosphopeptide binding, fluorescence polarization | inhibition, %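 (tested at about 20 µM)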 | 97,000 compounds, 0.13% hits | AID 693; in the data active = inhibition above about 34%, passing the limit was not always enough
PTK2B oligo ant = Pyk2 (human) oligomerization antagonism | z-score (the deposit names both 25 µM and 10 µM) | 99,000 compounds, 0.83% hits | AID 1347419 | Q293 cells, Pyk2 FERM NanoBiT luminescence; active compounds read low | Q14289;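 active = Z-score of -3 or lower, scaled per plate to the spread of control and sample wells; inactive = z-score above -3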;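 also: negative z-score means lost luminescence so less FERM oligomerization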
Target sequence (Q14289 whole entry, looked up): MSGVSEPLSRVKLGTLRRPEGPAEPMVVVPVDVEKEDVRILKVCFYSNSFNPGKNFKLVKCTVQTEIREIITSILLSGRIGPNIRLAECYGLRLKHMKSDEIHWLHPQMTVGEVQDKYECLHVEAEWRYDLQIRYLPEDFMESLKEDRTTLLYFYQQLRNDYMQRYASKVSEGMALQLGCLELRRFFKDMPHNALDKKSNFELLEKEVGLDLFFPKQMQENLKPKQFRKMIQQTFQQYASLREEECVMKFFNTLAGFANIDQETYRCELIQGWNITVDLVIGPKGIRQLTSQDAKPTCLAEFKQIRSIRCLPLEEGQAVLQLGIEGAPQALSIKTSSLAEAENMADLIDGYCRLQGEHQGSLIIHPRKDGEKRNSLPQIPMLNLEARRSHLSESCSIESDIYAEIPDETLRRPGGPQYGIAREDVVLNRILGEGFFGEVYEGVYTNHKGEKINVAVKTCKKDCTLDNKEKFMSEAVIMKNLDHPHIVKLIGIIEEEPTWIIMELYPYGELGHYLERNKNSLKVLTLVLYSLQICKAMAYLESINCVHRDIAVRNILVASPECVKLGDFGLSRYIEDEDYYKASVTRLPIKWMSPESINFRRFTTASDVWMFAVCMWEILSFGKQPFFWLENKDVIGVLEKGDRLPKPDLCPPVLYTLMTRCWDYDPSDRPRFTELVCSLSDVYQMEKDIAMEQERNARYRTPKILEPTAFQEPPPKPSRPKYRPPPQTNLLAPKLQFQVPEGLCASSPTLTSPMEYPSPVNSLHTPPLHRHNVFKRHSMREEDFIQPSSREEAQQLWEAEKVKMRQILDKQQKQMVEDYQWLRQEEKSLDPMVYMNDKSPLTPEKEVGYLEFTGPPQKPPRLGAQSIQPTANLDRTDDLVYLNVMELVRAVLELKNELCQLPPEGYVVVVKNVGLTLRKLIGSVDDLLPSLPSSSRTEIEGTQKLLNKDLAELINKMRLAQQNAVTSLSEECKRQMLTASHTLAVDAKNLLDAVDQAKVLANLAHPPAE
FAK blocker = FAK (human) kinase inhibition | 97,000 compounds, 0.84% hits | inhibition, %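 (tested at 7 µM)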 | Q05397 | biochemical FAK kinase activity assay; in the data active = inhibition above about 19%
Numbers stand for hits; – = inactive; · = no result given.

SMILES | HIV Rev-RRE inh | PLK1 kinase inh | Cav3 T inh | Plk1 PBD FP | PTK2B oligo ant | FAK blocker
CCN(CC)c1ccc2cc(C(N)=O)c(=O)oc2c1 | 41.3 | – | – | – | – | –
Cc1ccc2cc(CN(Cc3ccco3)C(=O)NCc3ccccc3)c(=O)[nH]c2c1C | – | – | -4.3 | – | – | –
CC1CCN(C(=O)CSCC(=O)Nc2nc(-c3cccs3)cs2)CC1 | · | · | -5.69 | · | · | ·
C=CCn1c(-c2cccnc2Cl)nc2cc(Cl)c(Cl)cc21 | – | – | – | – | -3.26 | –
Cc1ccc(-n2c(Cc3ccccc3)nnc2SCC(=O)NNC(=O)Cc2ccccc2)cc1 | – | – | -5.72 | – | – | –
Cn1c(Cc2cccs2)nnc1SCC(=O)N1CCCc2ccccc21 | – | – | – | – | – | –
CC(C)c1ccc(C(C(=O)NC(C)(C)C)N(C(=O)CNC(=O)c2ccco2)c2cccnc2)cc1 (stereo unspecified) | – | – | – | – | – | –
CC(NC(=O)CCSc1nc(-c2ccco2)cc(C(F)(F)F)n1)c1ccccc1 (stereo unspecified) | – | – | -5.96 | – | – | –
NC(=O)CC(O)c1cccc(Cl)c1 (stereo unspecified) | · | · | · | · | – | ·
CCOC(=O)N1CCN(c2ncnc3c2[nH]c2ccc(F)cc23)CC1 | – | – | – | – | -3 | –
C=CCc1c(C)nc(SC)nc1Nc1ccc(C(C)=O)cc1 | – | – | – | – | – | –
Cc1ccc(C(=O)Nc2ccc3c(c2)OCO3)cc1S(=O)(=O)N1CCCC1 | – | – | – | – | – | –
CC(C)(C)C1CCc2c(sc(NC(=O)c3cccs3)c2C(N)=O)C1 (stereo unspecified) | – | – | – | – | – | –
O=C1CSC(c2cn(-c3ccccc3)nc2-c2cccs2)N1CC1CCCO1 (stereo unspecified) | – | – | -5.04 | – | – | –
O=C(C(Cc1ccccc1)n1cccc1)N1CCc2ccccc21 (stereo unspecified) | · | · | -6.2 | · | · | ·
CCOC(=O)C1=C(O)/C(=C/c2cn(CC(=O)NCC3CCCO3)c3ccccc23)SC1=Nc1ccc(C)cc1 (stereo unspecified) | 41 | – | – | – | – | –
CCN(Cc1cc2ccccc2[nH]c1=O)C(=O)C(C)C | – | – | – | – | – | –
CCCCOC(=O)Nc1cc(OC)c(Cl)cc1OC | · | · | -2.46 | · | – | ·
CCCCn1c2nc3ccccc3nc2c2c(=O)n(C(C)CC)cnc21 (stereo unspecified) | – | – | – | – | -3.08 | –
COc1ccccc1N1CCN(CC(O)c2ccc3cc[nH]c3c2)CC1 (stereo unspecified) | – | – | -5.6 | – | · | –
Cc1c(CCCC(=O)O)sc(N)c1C(=O)c1cccc(C(F)(F)F)c1 | · | · | – | · | · | ·
CC(C)Cn1cnc2c1c(=O)n(CC(=O)Nc1ccc3c(c1)OCO3)c(=O)n2Cc1ccccc1 | – | – | – | – | – | –
CCn1c(SCC(=O)O)nnc1C1CCCCC1 | – | – | – | – | – | –
COc1ccccc1NC(=O)N(Cc1ccco1)Cc1cc2ccc(C)c(C)c2[nH]c1=O | – | – | -6.7 | – | – | –
CCc1ccccc1N(CC)C(=O)CCc1nc(-c2ccc(C)cc2)no1 | – | – | – | – | -3 | –
SMILES | HIV Rev-RRE inh | PLK1 kinase inh | Cav3 T inh | Plk1 PBD FP | PTK2B oligo ant | FAK blocker
CSc1nc2nc(C)cc(-c3ccccc3)n2n1 | – | – | – | – | – | –
CN(Cc1ccccc1)S(=O)(=O)c1ccc(NS(=O)(=O)Cc2ccccc2)cc1 | – | – | -3.84 | – | – | –
O=C(Nc1nnc(C2CC2)s1)C1Cc2ccccc2CN1S(=O)(=O)c1ccccc1F (stereo unspecified) | – | – | – | – | -3.73 | –
CCCCN1CNC(=S)N(Cc2ccccc2)C1 | · | · | · | · | – | ·
COc1cc(/C=C(\C#N)c2nc3ccc(C)cc3[nH]2)c([N+](=O)[O-])cc1OC | – | – | – | – | – | –
Cc1cc(C)nc(NC(=O)c2ccc(C)c([N+](=O)[O-])c2)n1 | – | – | – | – | – | –
O=C(NCc1cccc(Br)c1)C1CC(c2ccccc2[N+](=O)[O-])=NO1 (stereo unspecified) | · | · | – | · | · | ·
Cc1ccc(C2CC(=O)Nc3cc4c(cc32)OCO4)o1 (stereo unspecified) | – | – | – | – | – | –
Cc1ccc(NC(=O)NCCN2C(=O)C3C4C=CC(C4)C3C2=O)cc1 (stereo unspecified) | – | 62.4 | – | – | · | –
Cn1c(NCCc2ccccc2)cc(=O)n(C)c1=O | – | – | – | – | – | –

Screening results deposited in PubChem BioAssay by several laboratories.
